Converted amounts (≈) assume the structure as drawn.
Assays:
Staphylococcus aureus [1] = test: Antimicrobial activity against Staphylococcus aureus ATCC 29213 by CLSI M07-A9 method; type: functional
Summary of the method: (§1)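 Laboratory strains tested following CLSI guidelines. Each compound was run in duplicate in at least two independent experiments, and the MIC was recorded.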

Staphylococcus aureus [2] = test: Antimicrobial activity against Staphylococcus aureus ATCC 43300 by CLSI M07-A9 method; type: functional; summary of the method: as §1
Enterococcus faecium [3] = test: Antimicrobial activity against Enterococcus […] ATCC 29212 by CLSI M07-A9 method; type: functional; summary of the method: as §1
Enterococcus faecium [4] = test: Antimicrobial activity against Enterococcus […] ATCC 51299 by CLSI M07-A9 method; type: functional; summary of the method: as §1
Escherichia coli = test: Antimicrobial activity against Escherichia coli ATCC 25922 by CLSI M07-A9 method; type: functional; summary of the method: as §1
Pseudomonas aeruginosa = test: Antimicrobial activity against Pseudomonas aeruginosa ATCC 27853 by CLSI M07-A9 method; type: functional; summary of the method: as §1
Candida albicans = test: Antimicrobial activity against Candida albicans ATCC 28517 by CLSI M07-A9 method; type: functional; summary of the method: as §1
[5] = Cytotoxicity against African green monkey BSC1 cells assessed as decrease in cell viability after 24 hrs by MTT assay; type: toxicity, cell-based, Chlorocebus aethiops, BSC-1; conditions: for IC50: bsc-1; for IC50 at 24 h: African green monkey (Chlorocebus aethiops), BSC1 cells
[6] = Cytotoxicity against human HCT116 cells assessed as decrease in cell viability after 24 hrs by MTT assay; type: toxicity, cell-based, HCT-116

Molecule	MIC (Staphylococcus aureus [1])	MIC (Staphylococcus aureus [2])	MIC (Enterococcus faecium [3])	MIC (Enterococcus faecium [4])	MIC (Escherichia coli)	MIC (Pseudomonas aeruginosa)	MIC (Candida albicans)	IC50 [5]	MNTC at 24 h [6]	IC50 at 24 h [5]	Activity (Escherichia coli)
Oc1c(Br)cc(Br)cc1Oc1c(O)c(Br)cc(Br)c1Br	1.6 µg/mL (≈ 2.68 µM)	0.31 µg/mL (≈ 0.52 µM)	3.1 µg/mL (≈ 5.2 µM)	3.1 µg/mL (≈ 5.2 µM)	100 µg/mL (≈ 168 µM)	> 50 µg/mL	> 50 µg/mL	> 50 µg/mL	50 µg/mL	–	–
COc1cc(Br)c(Br)c(Br)c1Oc1cc(Br)cc(Br)c1OC	> 50 µg/mL	> 50 µg/mL	> 50 µg/mL	> 50 µg/mL	> 50 µg/mL	> 50 µg/mL	> 50 µg/mL	> 50 µg/mL	50 µg/mL	–	–
COc1c(Br)cc(Br)cc1Oc1cc(Br)c(Br)c(Br)c1OC	> 50 µg/mL	> 50 µg/mL	> 50 µg/mL	> 50 µg/mL	> 50 µg/mL	> 50 µg/mL	> 50 µg/mL	–	50 µg/mL	> 50 µg/mL	–
Oc1c(Br)c(Br)c(Br)c(Br)c1Oc1ccc(Br)cc1Br	1.6 µg/mL (≈ 2.43 µM)	0.8 µg/mL (≈ 1.21 µM)	33 µg/mL (≈ 50 µM)	33 µg/mL (≈ 50 µM)	> 100 µg/mL	–	–	29 µg/mL (≈ 44 µM)	–	–	–
Oc1cc(Br)c(Br)c(Br)c1Oc1cc(Br)cc(Br)c1O	0.31 µg/mL (≈ 0.52 µM)	0.078 µg/mL (≈ 0.131 µM)	0.39 µg/mL (≈ 0.654 µM)	0.39 µg/mL (≈ 0.654 µM)	25 µg/mL (≈ 41.9 µM)	–	> 50 µg/mL	> 50 µg/mL	50 µg/mL	–	–
COc1c(Br)c(Br)c(O)c(Oc2cc(Br)cc(Br)c2O)c1Br	0.78 µg/mL (≈ 1.24 µM)	0.39 µg/mL (≈ 0.622 µM)	3.1 µg/mL (≈ 4.95 µM)	1.56 µg/mL (≈ 2.49 µM)	> 50 µg/mL	> 50 µg/mL	> 50 µg/mL	> 50 µg/mL	50 µg/mL	–	–
Oc1c(Br)cc(Br)cc1Oc1cc(Br)c(Br)c(Br)c1O	0.31 µg/mL (≈ 0.52 µM)	0.16 µg/mL (≈ 0.268 µM)	1.6 µg/mL (≈ 2.68 µM)	0.78 µg/mL (≈ 1.31 µM)	–	–	> 50 µg/mL	> 50 µg/mL	50 µg/mL	–	–
COc1c(Br)cc(Br)cc1Oc1ccc(Br)cc1Br	3.7 µg/mL (≈ 7.17 µM)	0.4 µg/mL (≈ 0.775 µM)	11 µg/mL (≈ 21.3 µM)	11 µg/mL (≈ 21.3 µM)	> 100 µg/mL	–	–	35 µg/mL (≈ 67.9 µM)	–	–	–
Cc1onc(-c2ccccc2)c1C(=O)N[C@@H]1C(=O)N2[C@@H]1SC(C)(C)[C@@H]2C(=O)O [OXACILLIN]	0.13 µg/mL (≈ 0.324 µM)	> 32 µg/mL	–	32 µg/mL (≈ 79.7 µM)	–	–	–	–	–	–	–
Oc1c(Br)cc(Br)cc1Oc1c(Br)cc(Br)c(Br)c1O	0.78 µg/mL (≈ 1.31 µM)	0.16 µg/mL (≈ 0.268 µM)	1.6 µg/mL (≈ 2.68 µM)	0.78 µg/mL (≈ 1.31 µM)	–	> 50 µg/mL	> 50 µg/mL	> 50 µg/mL	50 µg/mL	–	–
C[C@@H]1[C@H](O)[C@@H](C)/C=C/C=C/C=C/C=C/C=C/C=C/C=C/[C@H](O[C@@H]2O[C@H](C)[C@@H](O)[C@H](N)[C@@H]2O)C[C@@H]2O[C@](O)(C[C@@H](O)C[C@@H](O)[C@H](O)CC[C@@H](O)C[C@@H](O)CC(=O)O[C@H]1C)C[C@H](O)[C@H]2C(=O)O [AMPHOTERICIN B]	–	–	–	–	–	–	< 7.8 µg/mL	–	–	–	–
Oc1c(Br)cc(Br)cc1Oc1c(O)c(Br)c(Br)c(Br)c1Br	0.39 µg/mL (≈ 0.577 µM)	0.16 µg/mL (≈ 0.237 µM)	0.78 µg/mL (≈ 1.15 µM)	0.39 µg/mL (≈ 0.577 µM)	–	–	–	> 50 µg/mL	50 µg/mL	–	–
Oc1ccccc1Oc1ccccc1O	50 µg/mL (≈ 247 µM)	50 µg/mL (≈ 247 µM)	> 50 µg/mL	> 50 µg/mL	–	–	–	–	–	–	Non-Toxic
Oc1cc(Br)c(Br)cc1Oc1ccc(Br)cc1Br	0.14 µg/mL (≈ 0.279 µM)	0.015 µg/mL (≈ 0.0299 µM)	0.4 µg/mL (≈ 0.797 µM)	0.4 µg/mL (≈ 0.797 µM)	12.5 µg/mL (≈ 24.9 µM)	–	–	8.8 µg/mL (≈ 17.5 µM)	–	–	–
Oc1c(Br)cc(Br)cc1Oc1ccc(Br)cc1Br	0.78 µg/mL (≈ 1.55 µM)	0.19 µg/mL (≈ 0.379 µM)	0.8 µg/mL (≈ 1.59 µM)	0.8 µg/mL (≈ 1.59 µM)	> 100 µg/mL	–	–	32 µg/mL (≈ 63.8 µM)	–	–	–
Oc1c(Oc2ccc(Br)cc2Br)cc(Br)c(Br)c1Br	3.7 µg/mL (≈ 6.37 µM)	0.4 µg/mL (≈ 0.689 µM)	1.2 µg/mL (≈ 2.07 µM)	1.2 µg/mL (≈ 2.07 µM)	> 100 µg/mL	–	–	15 µg/mL (≈ 25.8 µM)	–	–	–
COc1c(Br)cc(Br)cc1Oc1c(Br)cc(Br)c(Br)c1OC	> 50 µg/mL	> 50 µg/mL	–	–	> 50 µg/mL	> 50 µg/mL	> 50 µg/mL	> 50 µg/mL	50 µg/mL	–	–
COc1c(Br)cc(Br)cc1Oc1c(Br)c(Br)cc(Br)c1OC	> 50 µg/mL	> 50 µg/mL	50 µg/mL (≈ 80 µM)	> 50 µg/mL	> 50 µg/mL	> 50 µg/mL	> 50 µg/mL	–	50 µg/mL	> 50 µg/mL	–
COc1c(Br)cc(Br)cc1Oc1c(Br)c(OC)c(Br)c(Br)c1OC	3.1 µg/mL (≈ 4.73 µM)	3.1 µg/mL (≈ 4.73 µM)	13 µg/mL (≈ 19.9 µM)	13 µg/mL (≈ 19.9 µM)	> 50 µg/mL	> 50 µg/mL	> 50 µg/mL	> 50 µg/mL	50 µg/mL	–	–
Oc1cc(Br)cc(Br)c1Oc1ccc(Br)cc1Br	0.042 µg/mL (≈ 0.0837 µM)	0.08 µg/mL (≈ 0.159 µM)	1.2 µg/mL (≈ 2.39 µM)	1.2 µg/mL (≈ 2.39 µM)	3.1 µg/mL (≈ 6.18 µM)	> 50 µg/mL	> 50 µg/mL	7 µg/mL (≈ 13.9 µM)	–	–	–
Oc1cc(Br)cc(Br)c1O	100 µg/mL (≈ 373 µM)	> 50 µg/mL	12.5 µg/mL (≈ 46.7 µM)	25 µg/mL (≈ 93.3 µM)	> 100 µg/mL	> 50 µg/mL	> 50 µg/mL	> 50 µg/mL	50 µg/mL	–	–
GENTAMICIN	–	–	–	–	–	1 µg/mL	–	–	–	–	–
Oc1cc(Br)cc(Br)c1Oc1cc(Br)cc(Br)c1O	1.6 µg/mL (≈ 3.09 µM)	1.25 µg/mL (≈ 2.41 µM)	3.1 µg/mL (≈ 5.99 µM)	1.6 µg/mL (≈ 3.09 µM)	–	> 50 µg/mL	> 50 µg/mL	> 50 µg/mL	50 µg/mL	–	–

Reference: ChEMBL document CHEMBL3864129, “Polybrominated Diphenyl Ethers: Structure Determination and Trends in Antibacterial Activity” (J Nat Prod, 2016)
